Laboratory results as given in ChEMBL document CHEMBL1123309, “Esters and lactones of phenolic amino carboxylic acids: prodrugs for iron chelation” (J Med Chem, 1986).

Tests used:
Mus musculus [1] = assay: BDF1 male mice were administered with 300 mg/kg orally and percent change in iron levels was determined in Urine; assay type: functional; details: route oral
Summary of the method: (§1)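 Hypertransfused male BDF1 mice (canine red cells, washed and heated at 50 °C for 30 min) were dosed orally for 7 days with compound in distilled water or a fine suspension with Polysorbate 80 (2% final). Daily group urine and pooled feces (1 N HCl digest, 90 °C, 30 min, triplicate) were collected, and liver and spleen were homogenized. Iron was measured by atomic absorption and reported as % change vs transfused control.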

Mus musculus [2] = assay: BDF1 male mice were administered with 75 mg/kg orally and percent change in iron levels was determined in Feces; assay type: functional; details: route oral; summary of the method: as §1
[3] = First order rate constant was determined Spectrophotometrically at pH 7.5
Mus musculus [4] = assay: BDF1 male mice were administered with 150 mg/kg orally and percent change in iron levels was determined in Feces; assay type: functional; details: route oral
Summary of the method: (§2)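 Male BDF1 mice made iron-overloaded by transfusion of washed, heat-treated (50 °C, 30 min) canine red cells. Dosing began 2 days after the last transfusion, once daily for 7 days, in distilled water or 2% Polysorbate 80 suspension. Daily group urine was collected. Pooled feces were digested in 1 N HCl (90 °C, 30 min). Liver and spleen were homogenized in saline. Iron was measured by atomic absorption and expressed as % change vs transfused controls.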

Mus musculus [5] = assay: BDF1 male mice were administered with 300 mg/kg orally and percent change in iron levels was determined in Liver; assay type: functional; details: route oral; summary of the method: as §1
Mus musculus [6] = assay: BDF1 male mice were administered with 400 mg/kg orally and percent change in iron levels was determined in Urine; assay type: functional; details: route oral; summary of the method: as §1
Mus musculus [7] = assay: BDF1 male mice were administered with 600 mg/kg orally and percent change in iron levels was determined in Urine; assay type: functional; details: route oral; summary of the method: as §1
Mus musculus [8] = assay: BDF1 male mice were administered with 150 mg/kg orally and percent change in iron levels was determined in Urine; assay type: functional; details: route oral; summary of the method: as §2
Mus musculus [9] = assay: BDF1 male mice were administered with the compound and number of survivors was determined at a dose 300 mg/kg peroral out of 6 tested; assay type: functional; details: route oral
Summary of the method: (§3)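 Male BDF1 mice were iron-loaded by transfusion of canine red cells. The cells were heparinised, washed twice in isotonic saline and heated at 50 °C for 30 min. Dosing started two days after the last transfusion, once daily for 7 consecutive days. Compounds were given in distilled water or as a fine aqueous suspension with Polysorbate 80 (2% final). Toxic signs were recorded daily and survivors counted per group.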

[10] = Half life was determined at pH 7.5 in the presence of Fe(III) Half life was determined Spectrophotometrically
Mus musculus [11] = assay: BDF1 male mice were administered with 600 mg/kg orally and percent change in iron levels was determined in Feces; assay type: functional; details: route oral; summary of the method: as §1
Mus musculus [12] = assay: BDF1 male mice were administered with the compound and number of survivors was determined at a dose 75 mg/kg peroral out of 6 tested; assay type: functional; details: route oral; summary of the method: as §3
Mus musculus [13] = assay: BDF1 male mice were administered with 150 mg/kg orally and percent change in iron levels was determined in Spleen; assay type: functional; details: route oral; summary of the method: as §2
Mus musculus [14] = assay: BDF1 male mice were administered with the compound and number of survivors was determined at a dose 400 mg/kg peroral out of 10 tested; assay type: functional; details: route oral; summary of the method: as §3
Mus musculus [15] = assay: BDF1 male mice were administered with 600 mg/kg orally and percent change in iron levels was determined in Spleen; assay type: functional; details: route oral; summary of the method: as §1
Mus musculus [16] = assay: BDF1 male mice were administered with 600 mg/kg orally and percent change in iron levels was determined in Liver; assay type: functional; details: route oral; summary of the method: as §1
Mus musculus [17] = assay: BDF1 male mice were administered with 400 mg/kg orally and percent change in iron levels was determined in Liver; assay type: functional; details: route oral; summary of the method: as §1
Mus musculus [18] = assay: BDF1 male mice were administered with 400 mg/kg orally and percent change in iron levels was determined in Feces; assay type: functional; details: route oral; summary of the method: as §1
Mus musculus [19] = assay: BDF1 male mice were administered with 150 mg/kg orally and percent change in iron levels was determined in Liver; assay type: functional; details: route oral; summary of the method: as §2
Mus musculus [20] = assay: BDF1 male mice were administered with 75 mg/kg orally and percent change in iron levels was determined in Liver; assay type: functional; details: route oral; summary of the method: as §1
Mus musculus [21] = assay: BDF1 male mice were administered with 400 mg/kg orally and percent change in iron levels was determined in Spleen; assay type: functional; details: route oral; summary of the method: as §1
Mus musculus [22] = assay: BDF1 male mice were administered with 300 mg/kg orally and percent change in iron levels was determined in Feces; assay type: functional; details: route oral; summary of the method: as §1
Mus musculus [23] = assay: BDF1 male mice were administered with 75 mg/kg orally and percent change in iron levels was determined in Urine; assay type: functional; details: route oral; summary of the method: as §1
Mus musculus [24] = assay: BDF1 male mice were administered with the compound and number of survivors was determined at a dose 150 mg/kg peroral out of 6 tested; assay type: functional; details: route oral; summary of the method: as §3
Mus musculus [25] = assay: BDF1 male mice were administered with 300 mg/kg orally and percent change in iron levels was determined in Spleen; assay type: functional; details: route oral; summary of the method: as §1
Mus musculus [26] = assay: BDF1 male mice were administered with 75 mg/kg orally and percent change in iron levels was determined in Spleen; assay type: functional; details: route oral; summary of the method: as §1
Mus musculus [27] = assay: BDF1 male mice were administered with the compound and number of survivors was determined at a dose 600 mg/kg peroral out of 6 tested; assay type: functional; details: route oral; summary of the method: as §3
Mus musculus [28] = assay: BDF1 male mice were administered with 200 mg/kg intraperitoneally and percent change in iron levels was determined in Urine; assay type: functional; details: route intraperitoneal; summary of the method: as §2
Mus musculus [29] = assay: BDF1 male mice were administered with 200 mg/kg peroral and percent change in iron levels was determined in Feces; assay type: functional; details: route oral; summary of the method: as §2
Mus musculus [30] = assay: BDF1 male mice were administered with 200 mg/kg peroral and number of survivors was determined out of 10 tested; assay type: functional; details: route oral; summary of the method: as §3
Mus musculus [31] = assay: BDF1 male mice were administered with 200 mg/kg intraperitoneally and percent change in iron levels was determined in Spleen; assay type: functional; details: route intraperitoneal; summary of the method: as §2
Mus musculus [32] = assay: BDF1 male mice were administered with 200 mg/kg intraperitoneally and percent change in iron levels was determined in Feces; assay type: functional; details: route intraperitoneal; summary of the method: as §2
Mus musculus [33] = assay: BDF1 male mice were administered with 200 mg/kg peroral and percent change in iron levels was determined in Liver; assay type: functional; details: route oral; summary of the method: as §2
Mus musculus [34] = assay: BDF1 male mice were administered with 200 mg/kg intraperitoneally and percent change in iron levels was determined in liver; assay type: functional; details: route intraperitoneal; summary of the method: as §2
[35] = First order rate constant was determined in the presence of Fe(3+) Titrimetrically; assay type: ADME
Summary of the method: (§4)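 Metal and chelator were each 5 × 10⁻⁴ M. Constant pH was held with 0.05 M NaOH. Hydrolysis rate came from base consumption, with first-order kinetics.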

Mus musculus [36] = assay: BDF1 male mice were administered with 200 mg/kg peroral and percent change in iron levels was determined in Urine; assay type: functional; details: route oral; summary of the method: as §1
[37] = First order rate constant was determined in the presence of Fe(3+) Spectrophotometrically; assay type: ADME
Summary of the method: (§5)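 Iron(III)-promoted hydrolysis was followed spectrophotometrically in 50% aqueous methanol with Hepes buffer at pH 7.5 and 38 °C. Ester and ferric nitrate were each 1.7 × 10⁻⁴ M. The read-out was the rise in absorbance at 480 nm. Data were fitted by nonlinear least squares for consecutive first-order processes.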

Mus musculus [38] = assay: BDF1 male mice were administered with 200 mg/kg peroral and percent change in iron levels was determined in Spleen; assay type: functional; details: route oral; summary of the method: as §1
[39] = Half life was determined in the presence of Fe(III) Titrimetrically; assay type: ADME; summary of the method: as §4
Mus musculus [40] = assay: BDF1 male mice were administered with 200 mg/kg intraperitoneally and number of survivors was determined out of 10 tested; assay type: functional; details: route intraperitoneal; summary of the method: as §3
[41] = Half life was determined in the presence of Fe(III) Spectrophotometrically; assay type: ADME; summary of the method: as §5

## CC(C)OC(=O)CN(CCN(CC(=O)OC(C)C)Cc1ccccc1O)Cc1ccccc1O
Mus musculus [1]
  Iron change: 76%
Mus musculus [2]
  Iron change: 1%
[3]
  10E2 k1: 0.542 min⁻¹
Mus musculus [4]
  Iron change: 23%
Mus musculus [5]
  Iron change: -45%
Mus musculus [6]
  Iron change: 233%
Mus musculus [7]
  Iron change: 141%
Mus musculus [8]
  Iron change: 33%
Mus musculus [9]
  No. of survivors: 6
[10]
  half-life: 2.15 h
Mus musculus [11]
  Iron change: 5%
Mus musculus [12]
  No. of survivors: 6
Mus musculus [13]
  Iron change: 2%
Mus musculus [14]
  No. of survivors: 10
Mus musculus [15]
  Iron change: -27%
Mus musculus [16]
  Iron change: -56%
Mus musculus [17]
  Iron change: -45%
Mus musculus [18]
  Iron change: -5%
Mus musculus [19]
  Iron change: -32%
Mus musculus [20]
  Iron change: -34%
Mus musculus [21]
  Iron change: -13%
Mus musculus [22]
  Iron change: -1%
Mus musculus [23]
  Iron change: -10%
Mus musculus [24]
  No. of survivors: 6
Mus musculus [25]
  Iron change: -7%
Mus musculus [26]
  Iron change: -10%
Mus musculus [27]
  No. of survivors: 6

## O=C1CN(CCN2CC(=O)Oc3ccccc32)c2ccccc2O1
Mus musculus [28]
  Iron change: 157%
Mus musculus [29]
  Iron change: -2%
Mus musculus [30]
  No. of survivors: 10
Mus musculus [31]
  Iron change: -17%
Mus musculus [32]
  Iron change: -65%
Mus musculus [33]
  Iron change: -56%
Mus musculus [34]
  Iron change: -68%
[35]
  10E2 k1: 0.97 min⁻¹
Mus musculus [36]
  Iron change: 93%
[37]
  10E2 k1: 0.587 min⁻¹
Mus musculus [38]
  Iron change: -30%
[39]
  half-life: 1.19 h
Mus musculus [40]
  No. of survivors: 8
[41]
  half-life: 1.97 h
